# Results reported in ChEMBL document CHEMBL1681751, “Synthesis and biological evaluation of imidazolo[2,1-b]benzothiazole derivatives, as potential p53 inhibitors” (Bioorg Med Chem, 2011).
# Activity calls are given as the source filed them. No cut-off for these calls is given here.
# How the values were obtained:
# [1] = system: IGROV-1; assay: Antiproliferative activity against human IGROV1 cells after 72 hrs by cell counter; format: functional, cell-based
# Summary of the method: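 Log-phase cells seeded in duplicate; for the paclitaxel combination, cells got compound 2 h before the antimicrotubule agent. Final DMSO at most 0.5%. After treatment, adherent cells were trypsinized and counted with a cell counter. IC50 is the concentration giving 50% fewer cells than untreated control.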
# [2] = system: IGROV-1; assay: Antitumor activity against human IGROV1 cells xenografted in athymic Swiss nude mouse assessed as tumor volume inhibition at 9 mg/kg, iv every 4 days for 4 administration; format: functional; set-up: scale not given: the % may be the effect or the level left
# Summary of the method: (§1)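 Female athymic Swiss nude mice received IGROV-1 tumors sc in the right flank (10^7 cells/mouse), then maintained by serial sc passage of about 3x3x3 mm fragments. Dosing was iv, q4dx4, starting when tumors were about 80 mg. Read-out was % tumor volume inhibition, treated vs control, 4 mice per group, Student's t-test vs control.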
# [3] = system: IGROV-1; assay: Antitumor activity against human IGROV1 cells xenografted in athymic Swiss nude mouse assessed as tumor volume inhibition at 18 mg/kg, iv every 4 days for 4 administration; format: functional; set-up: scale not given: the % may be the effect or the level left; summary of the method: as §1
# [4] = system: Mus musculus; assay: Toxicity in athymic Swiss nude mouse assessed as body weight loss at 9 mg/kg, iv every 4 days for 4 administration; format: organism-based; set-up: dose 9 mg/kg, route intravenous; conditions: in vivo, 96 h
# Summary of the method: (§2)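 Female athymic Swiss nude mice with sc IGROV-1 xenografts were dosed iv every four days for 4 administrations (q4dx4), 4 mice per group. Toxicity was scored as % body weight loss from drug treatment, with lethal toxicity counted per group.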
# [5] = system: Mus musculus; assay: Toxicity in athymic Swiss nude mouse assessed as body weight loss at 18 mg/kg, iv every 4 days for 4 administration; format: organism-based; set-up: dose 18 mg/kg, route intravenous; conditions: in vivo, 96 h; summary of the method: as §2
# [6] = system: Mus musculus; assay: Toxicity in athymic Swiss nude mouse assessed as lethal toxicity at 9 mg/kg, iv every 4 days for 4 administration; format: organism-based; set-up: dose 9 mg/kg, route intravenous; conditions: in vivo, 96 h
# Summary of the method: (§3)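 Female athymic Swiss nude mice bearing sc IGROV-1 human ovarian carcinoma xenografts (10^7 exponentially growing cells/mouse into right flank; lines kept by serial sc fragment passage). Dosed iv every four days for 4 administrations (q4dx4), starting when tumors were measurable (around 80 mg). Lethal toxicity scored as animals dying per group (4 mice/group).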
# [7] = system: Mus musculus; assay: Toxicity in athymic Swiss nude mouse assessed as lethal toxicity at 18 mg/kg, iv every 4 days for 4 administration; format: organism-based; set-up: dose 18 mg/kg, route intravenous; conditions: in vivo, 96 h; summary of the method: as §3
# [8] = system: IGROV-1; assay: Induction of apoptosis in human IGROV1 cells at 0.12 uM after 72 hrs by TUNEL assay; format: functional
# Summary of the method: (§4)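 IGROV-1 cells were exposed for 72 h; in the combination they were pretreated 2 h with compound before paclitaxel. Cells were fixed in 4% paraformaldehyde for 60 min at room temperature and washed. TUNEL labelling with fluorescein was read by flow cytometry as % TUNEL-positive cells, with at least three independent experiments.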
# [9] = system: U2OS; assay: Antitumor activity against human U2OS cells xenografted in athymic Swiss nude mouse at 24 mg/kg, iv administered every 4 days relative to paclitaxel; format: functional, organism-based; set-up: dose 24 mg/kg
# Summary of the method: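 U2OS osteosarcoma tumors were grown sc in female athymic Swiss nude mice from 10^7 cells/mouse and kept by serial fragment passage. Dosing was iv every four days for 4 administrations, alone or combined with paclitaxel, starting at about 80 mm3. Controls received solvent. Tumor growth and complete regressions were followed.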
# [10] = system: IGROV-1; assay: Reduction of paclitaxel-induced p21 expression in human IGROV1 cells at 0.12 uM after 24 hrs by Western blot analysis; format: functional, cell-based
# Summary of the method: (§5)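 IGROV-1 cells were treated 24 h with paclitaxel 0.12 µM, compound, or both, then lysed. p53 and p21waf1 were detected by Western blot.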
# [11] = system: IGROV-1; assay: Reduction of paclitaxel-induced p21 expression in human IGROV1 cells at 5 uM after 24 hrs by Western blot analysis; format: functional, cell-based; summary of the method: as §5
# [12] = system: IGROV-1; assay: Reduction of paclitaxel-induced p21 expression in human IGROV1 cells at 0.3 uM after 24 hrs by Western blot analysis; format: functional, cell-based; summary of the method: as §5
# [13] = system: IGROV-1; assay: Reduction of paclitaxel-induced p21 expression in human IGROV1 cells at 10 uM after 24 hrs by Western blot analysis; format: functional, cell-based; summary of the method: as §5
# [14] = system: IGROV-1; assay: Induction of apoptosis in human IGROV1 cells at 5 uM after 72 hrs by TUNEL assay; format: functional; summary of the method: as §4
# [15] = system: IGROV-1; assay: Antitumor activity against human IGROV1 cells xenografted in athymic Swiss nude mouse assessed as tumor volume inhibition at 3 mg/kg, iv every 4 days for 4 administration; format: functional; set-up: scale not given: the % may be the effect or the level left; summary of the method: as §1
# [16] = system: Mus musculus; assay: Toxicity in athymic Swiss nude mouse assessed as body weight loss at 3 mg/kg, iv every 4 days for 4 administration; format: organism-based; set-up: dose 3 mg/kg, route intravenous; conditions: in vivo, 96 h; summary of the method: as §2
# [17] = system: Mus musculus; assay: Toxicity in athymic Swiss nude mouse assessed as lethal toxicity at 3 mg/kg, iv every 4 days for 4 administration; format: organism-based; set-up: dose 3 mg/kg, route intravenous; conditions: in vivo, 96 h; summary of the method: as §3
compound,measurement,setting,value
NCc1ccc(-c2cn3c4c(sc3n2)CCCC4)cc1 [listing 1 of 2 here],IC50,[1]; igrov-1,12 µM
O=Cc1ccc(-c2cn3c(n2)sc2ccccc23)cc1,IC50,"[1]; Homo sapiens, IGROV-1, 72 h",6 µM
CC(=O)NCc1ccc(-c2cn3c4c(sc3n2)CCCC4)cc1,IC50,"[1]; Homo sapiens, IGROV-1, 72 h",28 µM
OCc1ccc(-c2cn3c(n2)sc2ccccc23)cc1,IC50,"[1]; Homo sapiens, IGROV-1, 72 h",7 µM
NCc1ccc(-c2cn3c(n2)sc2ccccc23)cc1 [listing 1 of 2 here],IC50,[1]; igrov-1,0.03 µM
Brc1ccc(-c2cn3c(n2)sc2ccccc23)cc1,IC50,"[1]; Homo sapiens, IGROV-1, 72 h",0.3 µM
COc1ccc(-c2ccc(-c3cn4c(n3)sc3ccccc34)cc2)cc1,IC50,"[1]; Homo sapiens, IGROV-1, 72 h",< 1 µM
NCCC(=O)NCc1ccc(-c2cn3c(n2)sc2ccccc23)cc1,IC50,"[1]; Homo sapiens, IGROV-1, 72 h",3 µM
Cl.NCc1ccc(-c2cn3c4c(sc3n2)CCCC4)cc1,IC50,[1]; igrov-1,31 µM
same,Activity,[2],21%
same,Activity,[3],27%
same,Activity,[4],6%
same,Activity,[5],4%
same,Activity,[6],Non-toxic
same,Activity,[7],Non-toxic
CC(=O)O[C@H]1C(=O)[C@@]2(C)[C@H]([C@H](OC(=O)c3ccccc3)[C@]3(O)C[C@H](OC(=O)[C@H](O)[C@@H](NC(=O)c4ccccc4)c4ccccc4)C(C)=C1C3(C)C)[C@]1(OC(C)=O)CO[C@@H]1C[C@@H]2O [PACLITAXEL],Activity,[8],13%
same,Activity,[9],inactive
NCc1ccc(-c2cn3c4c(sc3n2)CCCC4)cc1 [listing 2 of 2 here],Activity,[10],Active
same,Activity,[11],Active
same,Activity,[12],Active
same,Activity,[13],Active
CCn1c2ccccc2n2cc(-c3ccc(C#N)cc3)nc12,IC50,"[1]; Homo sapiens, IGROV-1, 72 h",4.5 µM
Nc1ccc(-c2cn3c4c(sc3n2)CCCC4)cc1 [listing 1 of 3 here],Activity,[10],Active
same,Activity,[11],Active
same,Activity,[12],Active
same,Activity,[13],Active
Nc1ccc(-c2cn3c(n2)sc2ccccc23)cc1 [listing 1 of 3 here],Activity,[10],Active
same,Activity,[11],Active
same,Activity,[12],Active
same,Activity,[13],Active
Nc1ccc(-c2cn3c4c(sc3n2)CCCC4)cc1 [listing 2 of 3 here],IC50,[1]; igrov-1,4 µM
same,Activity,[14],4%
Nc1ccc(-c2cn3c(n2)sc2ccccc23)cc1 [listing 2 of 3 here],IC50,[1]; igrov-1,5 µM
Nc1ccc(-c2cn3c(n2)sc2ccccc23)cc1 [listing 3 of 3 here],IC50,[1]; igrov-1,1 µM
Cn1c2ccccc2n2cc(-c3ccc(C#N)cc3)nc12,IC50,"[1]; Homo sapiens, IGROV-1, 72 h",7 µM
Cc1ccc(-c2cn3c(n2)sc2ccccc23)cc1,IC50,"[1]; Homo sapiens, IGROV-1, 72 h",0.3 µM
NCc1ccc(-c2cn3c(n2)sc2ccccc23)cc1 [listing 2 of 2 here],Activity,[10],Active
same,Activity,[11],Active
same,Activity,[12],Active
same,Activity,[13],Active
O=[N+]([O-])c1ccc(-c2cn3c(n2)sc2ccccc23)cc1,IC50,"[1]; Homo sapiens, IGROV-1, 72 h",2 µM
N#Cc1ccc(-c2cn3c4c(sc3n2)CCCC4)cc1,IC50,"[1]; Homo sapiens, IGROV-1, 72 h",8 µM
CC(=O)NCc1ccc(-c2cn3c(n2)sc2ccccc23)cc1,IC50,"[1]; Homo sapiens, IGROV-1, 72 h",12 µM
Cc1ccc(-c2cn3c4c(sc3n2)CCCC4)cc1,IC50,"[1]; Homo sapiens, IGROV-1, 72 h",23 µM
Nc1ccc(-c2cn3c4c(sc3n2)CCCC4)cc1 [listing 3 of 3 here],IC50,[1]; igrov-1,19 µM
N#Cc1ccc(-c2cn3c(n2)sc2ccccc23)cc1,IC50,"[1]; Homo sapiens, IGROV-1, 72 h",0.03 µM
Cl.NCc1ccc(-c2cn3c(n2)sc2ccccc23)cc1,IC50,[1]; igrov-1,0.3 µM
same,Activity,[15],15%
same,Activity,[2],46%
same,Activity,[16],3%
same,Activity,[4],5%
same,Activity,[17],Non-toxic
same,Activity,[6],Non-toxic
CC(C)NC(=O)CCNCc1ccc(-c2cn3c(n2)sc2ccccc23)cc1,IC50,"[1]; Homo sapiens, IGROV-1, 72 h",5 µM
